Assay results taken from ChEMBL document CHEMBL1154160, “Synthesis, antiviral activity, and stability of nucleoside analogs containing tricyclic bases” (Eur J Med Chem, 2009).

Legend:
Hepatitis C virus = experiment: Antiviral activity against HCV in human Huh7 cells by RNA replicon assay; format: functional, organism-based, Hepacivirus hominis; conditions: Huh-7
PBMC = experiment: (§1) Cytotoxicity against human PBMC cells; format: cell-based; conditions: pbmc
CCRF-CEM = experiment: (§2) Cytotoxicity against human CEM cells; format: cell-based; conditions: ccrf-cem
Vero = experiment: (§3) Cytotoxicity against african green monkey Vero cells; format: cell-based; conditions: chlorocebus sabaeus, vero
[1] = tested on: Human immunodeficiency virus; experiment: Antiviral activity against HIV in human PBM cells; conditions: Human immunodeficiency virus 1, PBMC
[2] = Stability in water assessed as half life; format: physicochemical; conditions: buffer
Outline: (§4)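 Analogs were diluted from a freshly made stock into water and into methanol, with one half held at room temperature and the other at 4°C. Samples were injected at intervals: every 15 min for 2 hr, then hourly, daily and weekly. LC-MS/MS used a C18 column at 30°C with a formate pH 3 (or water)/methanol gradient, ESI-positive SRM. Released guanine-analog was quantified against 10–1000 nM standard curves.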

[3] = Stability in methanol assessed as 3'-azido-3'-deoxyguanosine levels after 72 hrs; format: physicochemical; outline: as §4
[4] = as §1; format: cell-based; conditions: PBMC cells
[5] = as §2; format: cell-based, CCRF-CEM; conditions: CEM (CCRF-CEM) cells
[6] = as §3; format: cell-based; conditions: chlorocebus sabaeus, Vero cells

| Compound | EC50 (Hepatitis C virus) | EC90 (Hepatitis C virus) | CC50 (PBMC) | CC50 (CCRF-CEM) | CC50 (Vero) | EC50 [1] | EC90 [1] | t1/2 [2] | Activity [3] | CC50 [4] | CC50 [5] | CC50 [6] |
| --- | --- | --- | --- | --- | --- | --- | --- | --- | --- | --- | --- | --- |
| O=c1c2ncn([C@H]3C=C[C@@H](CO)C3)c2nc2[nH]c(-c3cccs3)cn12 | > 10 µM | > 10 µM | > 100 µM | > 100 µM | > 100 µM | 0.64 µM | 7.1 µM | – | – | – | – | – |
| O=c1c2ncn([C@H]3CO[C@@H](CO)O3)c2nc2[nH]c(-c3ccsc3)cn12 | > 10 µM | > 10 µM | > 100 µM | > 100 µM | > 100 µM | 0.91 µM | 6.6 µM | – | – | – | – | – |
| O=c1c2ncn([C@H]3CO[C@@H](CO)O3)c2nc2[nH]c(-c3ccccc3)cn12 | > 10 µM | > 10 µM | > 100 µM | > 100 µM | > 100 µM | 7.1 µM | 43.5 µM | – | – | – | – | – |
| COc1ccccc1-c1cn2c(=O)c3ncn([C@H]4CO[C@@H](CO)O4)c3nc2[nH]1 | > 10 µM | > 10 µM | > 100 µM | > 100 µM | > 100 µM | 8.5 µM | 26.8 µM | – | – | – | – | – |
| [N-]=[N+]=N[C@H]1C[C@H](n2cnc3c(=O)n4cc(-c5ccccc5)[nH]c4nc32)O[C@@H]1CO | > 10 µM | > 10 µM | 69.6 µM | 21.8 µM | > 100 µM | 8.4 µM | 94.1 µM | – | – | – | – | – |
| CCN(CC)c1ccc(-c2cn3c(=O)c4ncn([C@H]5C=C[C@@H](CO)C5)c4nc3[nH]2)cc1 | > 10 µM | > 10 µM | > 100 µM | > 100 µM | > 100 µM | 0.13 µM | 0.65 µM | – | – | – | – | – |
| CCN(CC)c1ccc(-c2cn3c(=O)c4ncn([C@H]5C[C@H](N=[N+]=[N-])[C@@H](CO)O5)c4nc3[nH]2)cc1 | > 10 µM | > 10 µM | > 100 µM | 14.1 µM | 72.8 µM | 0.04 µM | 0.34 µM | 25 min | 1% | – | – | – |
| C[C@@]1(O)[C@H](O)[C@@H](CO)O[C@H]1n1cnc2c(=O)n3cc(-c4ccsc4)[nH]c3nc21 | ≥ 10 µM | > 10 µM | > 100 µM | > 100 µM | > 100 µM | > 100 µM | > 100 µM | – | – | – | – | – |
| CCN(CC)c1ccc(-c2cn3c(=O)c4ncn([C@H]5CO[C@@H](CO)O5)c4nc3[nH]2)cc1 | > 10 µM | > 10 µM | > 100 µM | 80.8 µM | 63 µM | 0.25 µM | 1.25 µM | – | – | – | – | – |
| COc1ccc(-c2cn3c(=O)c4ncn([C@@H]5O[C@H](CO)[C@@H](O)[C@@]5(C)O)c4nc3[nH]2)cc1 | ≥ 10 µM | > 10 µM | > 100 µM | > 100 µM | > 100 µM | > 100 µM | > 100 µM | – | – | – | – | – |
| O=c1c2ncn([C@H]3CO[C@@H](CO)O3)c2nc2[nH]c(-c3ccc(F)cc3)cn12 | > 10 µM | > 10 µM | > 100 µM | > 100 µM | > 100 µM | 43.5 µM | > 100 µM | – | – | – | – | – |
| CN(C)c1ccc(-c2cn3c(=O)c4ncn([C@H]5CO[C@@H](CO)O5)c4nc3[nH]2)cc1 | > 10 µM | > 10 µM | > 100 µM | > 100 µM | > 100 µM | 0.61 µM | 1.5 µM | – | – | – | – | – |
| CCc1cn2c(=O)c3ncn([C@@H]4O[C@H](CO)[C@@H](O)[C@@]4(C)O)c3nc2[nH]1 | > 10 µM | > 10 µM | – | – | – | > 100 µM | > 100 µM | – | – | > 100 µM | > 100 µM | > 100 µM |
| O=c1c2ncn([C@H]3CO[C@@H](CO)O3)c2nc2[nH]c(-c3cccs3)cn12 | > 10 µM | > 10 µM | > 100 µM | > 100 µM | > 100 µM | 3 µM | 16 µM | – | – | – | – | – |
| Cc1ccc(-c2cn3c(=O)c4ncn([C@H]5CO[C@@H](CO)O5)c4nc3[nH]2)cc1 | > 10 µM | > 10 µM | > 100 µM | > 100 µM | > 100 µM | 4.9 µM | 23.9 µM | – | – | – | – | – |
| Cc1ccc(-c2cn3c(=O)c4ncn([C@H]5C=C[C@@H](CO)C5)c4nc3[nH]2)cc1 | > 10 µM | > 10 µM | > 100 µM | > 100 µM | > 100 µM | 5 µM | 30.1 µM | – | – | – | – | – |
| O=c1c2ncn([C@H]3CO[C@@H](CO)O3)c2nc2[nH]c(-c3ccc(F)cc3F)cn12 | > 10 µM | > 10 µM | > 100 µM | > 100 µM | > 100 µM | 14.7 µM | 51.8 µM | – | – | – | – | – |
